Columns and labels:
Format in all cases: functional
[1] = tested on: OVCAR-8; assay: Growth inhibition of human OVCAR8 cells after 48 hrs by sulforhodamine B assay; settings: OVCAR-8, 48 h
Procedure, shortened: (§1)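 Adherent NCI-60 lines were grown in RPMI 1640 with 5% FBS and 2 mM L-glutamine, plated at 5000–40,000 cells/well and preincubated 24 h. They were then exposed to five concentrations (0.01–100 µM, from a DMSO stock) for 48 h at 37 °C, 5% CO2. Cells were fixed with cold TCA (10% final, 60 min, 4 °C) and stained with 0.4% SRB. Dye was solubilized in 10 mM Tris base and A515 read. GI50 was derived from time-zero, control and treated absorbances.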

[2] = tested on: OVCAR-4; assay: Cytotoxicity against human OVCAR4 cells assessed as cell growth at 0.01 uM after 48 hrs by sulforhodamine B assay; settings: OVCAR-4, 48 h, read-out: Activity
[3] = tested on: SF-268; assay: Growth inhibition of human SF268 cells after 48 hrs by sulforhodamine B assay; settings: SF-268, 48 h; procedure, shortened: as §1
[4] = tested on: KM12; assay: Cytotoxicity against human KM12 cells assessed as cell growth at 10 uM after 48 hrs by sulforhodamine B assay; settings: KM12, 48 h, read-out: Activity
[5] = tested on: SK-MEL-28; assay: Cytotoxicity against human SK-MEL-28 cells assessed as cell growth at 1 uM after 48 hrs by sulforhodamine B assay; settings: SK-MEL-28, 48 h, read-out: Activity
[6] = tested on: BT-549; assay: Cytotoxicity against human BT549 cells assessed as cell growth at 1 uM after 48 hrs by sulforhodamine B assay; settings: BT-549, 48 h, read-out: Activity
Procedure, shortened: (§2)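 NCI-60 five-dose screen. Cells were grown in RPMI 1640 with 5% FBS and 2 mM L-glutamine and preincubated 24 h. Compound (DMSO stock) was tested at 0.01, 0.1, 1, 10 and 100 µM for 48 h at 37 °C. Cells were fixed in situ with cold TCA (final 10%) and stained with 0.4% SRB. A515 was read, and percent growth was calculated against time-zero and control plates.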

[7] = Cytotoxicity against human Hs 578T cells assessed as cell growth at 100 uM after 48 hrs by sulforhodamine B assay; settings: read-out: Activity
[8] = tested on: RXF 393; assay: Growth inhibition of human RXF393 cells after 48 hrs by sulforhodamine B assay; settings: RXF 393, 48 h; procedure, shortened: as §1
[9] = tested on: U-251; assay: Cytotoxicity against human U251 cells assessed as cell growth at 0.1 uM after 48 hrs by sulforhodamine B assay; settings: U-251, 48 h, read-out: Activity
[10] = tested on: RPMI-8226; assay: Growth inhibition of human RPMI8226 cells after 48 hrs by sulforhodamine B assay; settings: RPMI-8226, 48 h; for CC50: read-out: LC50 (the source's name)
Procedure, shortened: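 Leukemia suspension lines were grown in RPMI 1640 with 5% FBS and 2 mM L-glutamine and plated at 5000–40,000 cells/well with 24 h preincubation. They were treated at 0.01, 0.1, 1, 10 and 100 µM (DMSO stock) for 48 h at 37 °C. Settled cells were fixed with 80% TCA (16% final) and stained with 0.4% SRB in 1% acetic acid, then read at 515 nm. GI50 was calculated against time-zero and control wells.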

[11] = tested on: COLO 205; assay: Cytotoxicity against human COLO205 cells assessed as cell growth at 0.1 uM after 48 hrs by sulforhodamine B assay; settings: COLO 205, 48 h, read-out: Activity; procedure, shortened: as §2
[12] = tested on: HCT-116; assay: Cytotoxicity against human HCT116 cells assessed as cell growth at 10 uM after 48 hrs by sulforhodamine B assay; settings: HCT-116, 48 h, read-out: Activity
Procedure, shortened: (§3)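 Five-dose NCI panel run at 0.01, 0.1, 1, 10 and 100 µM. Cells were in RPMI 1640 with 5% FBS and 2 mM L-glutamine, seeded at 5000–40,000 cells/well and pre-incubated 24 h. Drug was diluted from a DMSO stock into medium with 50 µg/ml gentamicin. Exposure was 48 h at 37 °C, 5% CO2. Cells were fixed with cold TCA and stained with 0.4% SRB, read at 515 nm. Percent growth came from time-zero, control and test absorbances.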

[13] = tested on: ACHN; assay: Cytotoxicity against human ACHN cells assessed as cell growth at 1 uM after 48 hrs by sulforhodamine B assay; settings: read-out: Activity; procedure, shortened: as §2
[14] = tested on: HOP-62; assay: Cytotoxicity against human HOP62 cells assessed as cell growth at 0.1 uM after 48 hrs by sulforhodamine B assay; settings: HOP-62, 48 h, read-out: Activity; procedure, shortened: as §3
[15] = tested on: COLO 205; assay: Cytotoxicity against human COLO205 cells assessed as cell growth at 10 uM after 48 hrs by sulforhodamine B assay; settings: COLO 205, 48 h, read-out: Activity; procedure, shortened: as §2
[16] = tested on: UO-31; assay: Cytotoxicity against human UO31 cells assessed as cell growth at 10 '-5 M after 48 hrs by sulforhodamine B assay; settings: UO-31, 48 h, read-out: Activity
[17] = tested on: SF-295; assay: Cytotoxicity against human SF295 cells assessed as cell growth at 10 '-5 M after 48 hrs by sulforhodamine B assay; settings: SF-295, 48 h, read-out: Activity
[18] = tested on: SK-MEL-28; assay: Cytotoxicity against human SK-MEL-28 cells assessed as cell growth at 0.01 uM after 48 hrs by sulforhodamine B assay; settings: SK-MEL-28, 48 h, read-out: Activity
[19] = tested on: SF-268; assay: Cytotoxicity against human SF268 cells assessed as cell growth at 0.01 uM after 48 hrs by sulforhodamine B assay; settings: SF-268, 48 h, read-out: Activity
[20] = tested on: T47D; assay: Cytotoxicity against human T47D cells assessed as cell growth at 0.01 uM after 48 hrs by sulforhodamine B assay; settings: read-out: Activity
[21] = tested on: U-251; assay: Cytotoxicity against human U251 cells assessed as cell growth at 0.01 uM after 48 hrs by sulforhodamine B assay; settings: U-251, 48 h, read-out: Activity
[22] = tested on: HL-60(TB); assay: Cytotoxicity against human HL-60(TB) cells assessed as cell growth at 100 uM after 48 hrs by sulforhodamine B assay; settings: HL-60, 48 h, read-out: Activity
Procedure, shortened: (§4)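 NCI five-dose screen on the HL-60(TB) leukaemia line, grown in RPMI 1640 with 5% FBS and 2 mM L-glutamine and plated for 24 h before dosing. DMSO stocks were diluted in medium. Cells were exposed 48 h at 37 °C, then settled cells were fixed in 16% TCA (final) and stained with SRB, absorbance 515 nm. Percent growth = (Ti−Tz)/(C−Tz)×100, or (Ti−Tz)/Tz×100 when Ti<Tz.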

[23] = tested on: HL-60(TB); assay: Cytotoxicity against human HL-60(TB) cells assessed as cell growth at 1 uM after 48 hrs by sulforhodamine B assay; settings: HL-60, 48 h, read-out: Activity; procedure, shortened: as §4
[24] = tested on: HCT-15; assay: Cytotoxicity against human HCT15 cells assessed as cell growth at 1 uM after 48 hrs by sulforhodamine B assay; settings: HCT-15, 48 h, read-out: Activity; procedure, shortened: as §3
[25] = tested on: NCI-H322M; assay: Cytotoxicity against human NCI-H322M cells assessed as cell growth at 0.01 uM after 48 hrs by sulforhodamine B assay; settings: read-out: Activity
[26] = tested on: MOLT-4; assay: Cytotoxicity against human MOLT4 cells assessed as cell growth at 0.1 uM after 48 hrs by sulforhodamine B assay; settings: MOLT-4, 48 h, read-out: Activity
[27] = read-out: LC50 (the source's name)

SMILES | GI50 [1] | TGI [1] | growth at 0.01 µM [2] | GI50 [3] | LC50 (concentration killing 50% of the starting cells) [3] | TGI [3] | growth at 10 µM [4] | growth at 1 µM [5] | growth at 1 µM [6] | growth at 100 µM [7] | GI50 [8] | TGI [8] | growth at 0.1 µM [9] | GI50 [10] | TGI [10] | CC50 [10] | growth at 0.1 µM [11] | growth at 10 µM [12] | growth at 1 µM [13] | growth at 0.1 µM [14] | further results
Cc1ccc2nc(Nc3c(C)cccc3C)sc2c1 | 57.9 µM | > 100 µM | 97% | 29.3 µM | > 100 µM | > 100 µM | 30% | 66% | 63% | 27% | 1.2 µM | > 100 µM | 105% | > 100 µM | > 100 µM | > 100 µM | 112% | 21% | 84% | 98% | CC50 [1, 27]: > 100 µM; CC50 [8, 27]: > 100 µM; growth at 10 µM [15]: 49%; growth at 10 µM [16]: 43.7%; growth at 10 µM [17]: 18.9%; growth at 0.01 µM [18]: 94%; growth at 0.01 µM [19]: 94%; growth at 0.01 µM [20]: 94%; growth at 0.01 µM [21]: 97%; growth at 100 µM [22]: 53%; growth at 1 µM [23]: 56%; growth at 1 µM [24]: 48%; growth at 0.01 µM [25]: 97%; growth at 0.1 µM [26]: 111%
Clc1cccc(Cl)c1Nc1nc2cccc(Cl)c2s1 | 1.15 µM | 2.83 µM | 94% | 1.2 µM | 5.66 µM | 2.61 µM | -96% | 77% | 79% | -17% | 0.676 µM | 2.41 µM | 98% | 0.829 µM | 5.05 µM | > 100 µM | 94% | -98% | 60% | 96% | growth at 10 µM [15]: -91%; growth at 10 µM [16]: -55.1%; growth at 10 µM [17]: -45.1%; growth at 0.01 µM [18]: 93%; growth at 0.01 µM [19]: 98%; growth at 0.01 µM [20]: 95%; growth at 0.01 µM [21]: 104%; growth at 100 µM [22]: -57%; growth at 1 µM [23]: 63%; growth at 1 µM [24]: 59%; growth at 0.01 µM [25]: 92%; growth at 0.1 µM [26]: 109%

Reference: ChEMBL document CHEMBL2040734, “Benzothiazoles: search for anticancer agents” (2012)
